Values joined by “and” are separate entries in the source; they are usually repeats but may differ in a detail not shown here. Equal values may be shown once. Results filed as inconclusive are left out. Active and inactive are the calls of the source.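 How the source made its calls: active means rising curve reaching 40% of the stimulating control's effect at or below the top valid tested dose; inconclusive means flat curve between 30 and 70% of control, or poor fit; inactive means falling curves and all the rest.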
Target: Scavenger receptor class B member 1 (Mus musculus) (UniProt Q61009)
Assay: enhancers of HDL binding to SR-BI, dose response, orthogonal assay for SR-BI HDL uptake inhibitor project, ldlA[mSR-BI] cells, Alexa488-HDL, powder samples, set 2 (AID 588810)
Conditions: ldlA[mSR-BI] CHO cells, Alexa488-HDL binding fluorescence, 3 h
How it was run: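 Test system: mouse SR-BI-expressing ldlA CHO cells / Medium: F12, 0.5% BSA, 25 mM HEPES pH 7.4 / Reagent: 10 µg/mL Alexa488-labeled HDL / Doses: dose series of compound / Times: 3 h exposure at 37 °C / Signal: bottom-read fluorescence after two PBS washes / Benchmarks: positive control BLT-1 1 µM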

Chain of Scavenger receptor class B member 1 (Mus musculus) (Q61009 whole entry, looked up): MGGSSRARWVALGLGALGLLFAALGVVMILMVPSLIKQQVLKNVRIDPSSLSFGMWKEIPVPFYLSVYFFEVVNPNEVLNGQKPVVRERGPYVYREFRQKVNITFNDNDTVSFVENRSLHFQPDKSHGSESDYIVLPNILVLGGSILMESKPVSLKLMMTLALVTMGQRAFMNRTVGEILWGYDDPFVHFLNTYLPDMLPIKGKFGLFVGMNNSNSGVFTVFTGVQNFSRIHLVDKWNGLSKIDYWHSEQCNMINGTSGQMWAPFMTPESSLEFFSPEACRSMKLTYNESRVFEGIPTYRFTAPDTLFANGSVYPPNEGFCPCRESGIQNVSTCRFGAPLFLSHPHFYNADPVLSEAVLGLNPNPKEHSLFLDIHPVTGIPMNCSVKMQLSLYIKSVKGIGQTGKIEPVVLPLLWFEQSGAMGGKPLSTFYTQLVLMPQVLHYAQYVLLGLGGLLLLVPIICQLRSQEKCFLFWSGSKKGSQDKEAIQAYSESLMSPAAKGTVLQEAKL

Row | AC40 | Structure (SMILES)
1 | 73.3 nM | C[C@@H]1CN([C@H](C)CO)C(=O)c2cc(NC(=O)Cc3cn(C)c4ccccc34)ccc2O[C@H]1CN(C)S(=O)(=O)c1ccc(Cl)cc1
2 | 24.5 nM | COc1cc(OC)cc(C(=O)Nc2nc(-c3ccc4c(c3)CCN4C(=O)OC(C)(C)C)cs2)c1
3 | 214 nM | CC(C(=O)NC1CCCC1)N(C(=O)Cn1nnc(-c2ccc3c(c2)OCO3)n1)C1CCCCC1 (stereo not drawn)
4 | 358 nM | CCC(=O)N1CCc2cc(-c3csc(NC(=O)c4ccc(F)c(OC)c4)n3)ccc21
5 | 11800 nM | COc1ccc(-c2nnn(CC(=O)N(CC(=O)N3CCCCC3)C3CCCCC3)n2)cc1OC
6 | 382 nM | CCC(=O)N1CCc2cc(-c3csc(NC(=O)c4cc(OC)cc(OC)c4)n3)ccc21
7 | 145 nM | COc1ccc(-c2cc(CC(=O)N(C3CCCCC3)C(C)C(=O)NC3CCCC3)no2)cc1OC (stereo not drawn)
8 | 232 nM | COc1cc(OC)cc(C(=O)Nc2nc(-c3ccc4c(c3)CCN4C(=O)CN(C)C)cs2)c1
9 | 22.2 nM | CCC(=O)N1CCc2cc(-c3csc(NC(=O)c4cc(OC)c(OC)c(OC)c4)n3)ccc21
10 | > 80000 nM (inactive) | Cc1ccc2oc(-c3cccc(NC(=O)c4cc(-n5cnnc5)ccc4Cl)c3)nc2c1
11 | 371 nM | COc1cc(OC)cc(C(=O)Nc2nc(-c3ccc4c(c3)CCN4C(C)=O)cs2)c1
12 | 912 nM | CCC(=O)N1CCc2cc(-c3csc(NCc4cc(OC)cc(OC)c4)n3)ccc21
13 | 4950 nM | COc1ccc(-c2nnn(CC(=O)N(CC(=O)N(C)C3CCCC3)C3CCCCC3)n2)cc1OC
14 | 312 nM and 2270 nM | CCC(=O)N1CCc2cc(-c3csc(NC(=O)c4ccco4)n3)ccc21
15 | 231 nM | COc1ccc(-c2nnn(CC(=O)N(CC(=O)NC3CCCC3)C3CCCCC3)n2)cc1OC
16 | 454 nM | CCC(=O)N1CCc2cc(-c3csc(NC(=O)c4cccc(OC)c4)n3)ccc21
17 | 21.8 nM | COCC(=O)N1CCc2cc(-c3csc(NC(=O)c4cc(OC)cc(OC)c4)n3)ccc21

Row | AC40 | Structure (SMILES)
18 | 337 nM | O=C(CN(C(=O)Cn1nnc(-c2ccc3c(c2)OCO3)n1)C1CCCCC1)NC1CCCC1
19 | 488 nM | CC(=O)N1CCc2cc(-c3nc(NC(=O)c4cccc(OC(F)(F)F)c4)sc3C)ccc21
20 | 295 nM | O=C(Nc1nc(-c2ccc3c(c2)CCN3)cs1)c1ccco1
21 | 1640 nM | COc1c(NC(=O)C(=O)c2ccc(OCCN3CCOCC3)c3ccccc23)cc(C(C)(C)C)cc1NS(C)(=O)=O
22 | 437 nM | COc1ccc(-c2nnn(CC(=O)N(C3CCCCC3)C(C)C(=O)NC3CCCC3)n2)cc1OC (stereo not drawn)
23 | 1580 nM | CCC(=O)N1CCc2cc(-c3csc(NC(=O)c4cc5ccccc5o4)n3)ccc21
24 | 6.07 nM | CCC(=O)N1CC(C)(C)c2cc(-c3csc(NC(=O)c4cc(OC)cc(OC)c4)n3)ccc21
25 | 347 nM | CCC(=O)Nc1ccc(-c2csc(NC(=O)c3cccc(OC)c3)n2)cc1
26 | 12.7 nM | CCNC(=O)N1CCc2cc(-c3csc(NC(=O)c4cc(OC)cc(OC)c4)n3)ccc21
27 | 943 nM | CCC(=O)N1CCc2cc(-c3csc(NC(=O)c4cccc(OC(F)(F)F)c4)n3)ccc21
28 | 324 nM | COC(=O)N1CCc2cc(-c3csc(NC(=O)c4cc(OC)cc(OC)c4)n3)ccc21
29 | 169 nM | C[C@H](C(=O)NC1CCCC1)N(C(=O)Cn1nnc(-c2ccc3c(c2)OCO3)n1)C1CCCCC1
30 | 4690 nM | C[C@@H](C(=O)NC1CCCC1)N(C(=O)Cn1nnc(-c2ccc3c(c2)OCO3)n1)C1CCCCC1
31 | 57.1 nM | CCC(=O)N1CC(C)(C)c2cc(-c3csc(NC(=O)c4ccco4)n3)ccc21
32 | 1360 nM | COc1ccc(-c2nc(CC(=O)N(C3CCCCC3)C(C)C(=O)NC3CCCC3)co2)cc1OC (stereo not drawn)
33 | 672 nM | CCC(=O)n1ccc2cc(-c3csc(NC(=O)c4cc(OC)cc(OC)c4)n3)ccc21
